The test system of one data set is WiDr. The data set is described as follows: Growth inhibition of human WiDr cells after 48 hrs by sulforhodamine B assay. Type of data set: functional. In a few lines: (§1)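 Cells in RPMI 1640 with 5% heat-inactivated FCS and 2 mM L-glutamine at 37 °C, 5% CO2. Seeded per well: 7500 (HBL-100, SW1573), 15,000 (A2780, HeLa, T47D) or 20,000 (WiDr). Drug added day 1 in triplicate dilutions (DMSO 0.25% v/v) for 48 h. Cells fixed with cold TCA, 60 min, 4 °C, then SRB stained and read at 492 nm. NCI percentage-growth formulas used; GI50 taken at PG +50.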

For a further data set, the system named is HeLa. Put plainly: Growth inhibition of human HeLa cells after 48 hrs by sulforhodamine B assay. In kind it is functional. In a few lines:
as §1
(In general: In SRB staining, fixed cells bind dye roughly in proportion to their protein.)

A further data set concerns A2780. Put plainly: Growth inhibition of human A2780 cells after 48 hrs by sulforhodamine B assay. Type of data set: functional. The following applies: A2780, 48 h. The procedure, abridged: as §1
The next data set deals with SW1573. Put plainly: Growth inhibition of human SW1573 cells after 48 hrs by sulforhodamine B assay. Type of data set: functional. The following applies: SW1573, 48 h. In a few lines: as §1
The subject of another data set is T47D. Put plainly: Growth inhibition of human T47D cells after 48 hrs by sulforhodamine B assay. Type of data set: functional. The procedure, abridged: as §1
The next data set concerns HBL-100. The data set is described as follows: Growth inhibition of human HBL100 cells after 48 hrs by sulforhodamine B assay. Type of data set: functional. The following applies: HBL-100, 48 h. In a few lines:
as §1

The test system of a further data set is Artemia salina. The data set is described as follows: Toxicity in Artemia salina. In kind it is organism-based. The following applies: in vivo.

Some results are limits rather than exact numbers.

For 28 compounds, GI50 and Activity results are on record in ChEMBL document CHEMBL1156174, “Antiproliferative activity of synthetic naphthoquinones related to lapachol. First synthesis of 5-hydroxylapachol” (Bioorg Med Chem, 2010).

`NC1=CC(=O)c2cccc(O)c2C1=O`: the 50% growth inhibitory concentration (GI50) (commonly the concentration that inhibits growth by half) is 3.5 µM in the data set with WiDr; 5.7 µM with HeLa; 3.1 µM with A2780; 2 µM with SW1573; 4 µM with T47D; 2.9 µM with HBL-100.

Take `CC(C)=CCC1=C(O)C(=O)c2cccc(O)c2C1=O`: the GI50 stood at 6.3 µM in the data set with WiDr; 0.42 µM in the data set with HeLa; 0.57 µM with A2780; 0.7 µM with SW1573; 8.1 µM in the data set on T47D; 0.6 µM in the data set with HBL-100.

On to `C=CC(C)(C)C1=C(O)C(=O)c2cccc(O)c2C1=O`, for which the concentration for 50% growth inhibition (GI50) was 31 µM in the data set with WiDr; 28 µM in the data set on HeLa; 26 µM in the data set on A2780; 36 µM with SW1573; 27 µM in the data set on T47D; 31 µM with HBL-100.

As for `CC(C)=CCOC1=CC(=O)c2c(O)cccc2C1=O`, the concentration for 50% growth inhibition (GI50) in the data set with WiDr is 18 µM; with HeLa, 18 µM; in the data set on A2780 it was 12 µM; in the data set on SW1573, 17 µM; in the data set with T47D it was 28 µM; in the data set on HBL-100, 27 µM.

Take `CC1(C)C2=C(OC1CI)C(=O)c1cccc(O)c1C2=O` (centres undefined): the GI50 with WiDr is 2 µM; with HeLa it was 1.7 µM; in the data set on A2780 it was 1.7 µM; in the data set with SW1573, 1.3 µM; in the data set with T47D, 1.8 µM; in the data set on HBL-100, 1.9 µM.

In the case of `CC(C)(I)C1CC2=C(O1)C(=O)c1cccc(O)c1C2=O` (centres undefined), the concentration for 50% growth inhibition (GI50) with WiDr came to 1.9 µM; with HeLa, 2.4 µM; in the data set on A2780, 2.1 µM; in the data set on SW1573, 2.3 µM; in the data set on T47D, 2.3 µM; with HBL-100 it was 2 µM.

Turning to `CC(C)=CCOC1=C(CC=C(C)C)C(=O)c2c(O)cccc2C1=O`, the GI50 with WiDr was 11 µM; with HeLa, 1.9 µM; in the data set on A2780, 1 µM; in the data set on SW1573, 4.3 µM; in the data set on T47D it was 21 µM; with HBL-100 it was 1.6 µM.

With `CC(C)=CCC1=C(O)C(=O)c2c(O)cccc2C1=O`, the concentration for 50% growth inhibition (GI50) in the data set on WiDr came to 19 µM; in the data set with HeLa, 2.6 µM; in the data set on A2780 it was 3.9 µM; in the data set with SW1573 it was 18 µM; in the data set on T47D, 30 µM; with HBL-100, 21 µM.

Turning to `COC1=C(CC=C(C)C)C(=O)c2c(OC)cccc2C1=O`, the GI50 in the data set with WiDr turned out to be 28 µM; in the data set with HeLa it was 18 µM; in the data set on A2780, 21 µM; with SW1573 it was 5.8 µM; in the data set with T47D it was 45 µM; with HBL-100 it was 17 µM.

On to `C=C(C)C1CC2=C(O1)C(=O)c1cccc(O)c1C2=O` (centres undefined), for which the 50% growth inhibitory concentration (GI50) with WiDr worked out at 2 µM; in the data set on HeLa it was 0.8 µM; in the data set on A2780 it was 0.82 µM; in the data set with SW1573 it was 0.83 µM; with T47D, 2.2 µM; in the data set with HBL-100, 0.94 µM.

Take `CC(C)(O[N+](=O)[O-])C1CC2=C(O1)C(=O)c1cccc(O)c1C2=O` (centres undefined): the GI50 with WiDr was 18 µM; in the data set on HeLa, 2.2 µM; in the data set on A2780, 2.2 µM; in the data set with SW1573, 2.8 µM; with T47D, 23 µM; in the data set on HBL-100 it was 2.8 µM.

With `CC1(C)CCC2=C(O1)C(=O)c1cccc(O)c1C2=O`, the GI50 in the data set with WiDr was 18 µM; in the data set with HeLa it was 12 µM; in the data set with A2780, 3.2 µM; with SW1573, 2.7 µM; with T47D, 21 µM; in the data set on HBL-100 it was 2.6 µM.

For `CC(C)=CCOC1=CC(=O)c2cccc(O)c2C1=O`, the 50% growth inhibitory concentration (GI50) in the data set with WiDr worked out at 7.3 µM; with HeLa it was 4.5 µM; in the data set with A2780 it was 2 µM; in the data set on SW1573 it was 7.7 µM; in the data set on T47D, 23 µM; with HBL-100, 19 µM.

For `CC1(C)C2=C(OC1CI)C(=O)c1c(O)cccc1C2=O` (centres undefined), the concentration for 50% growth inhibition (GI50) came to 2 µM with WiDr; 1.3 µM with HeLa; 1.6 µM in the data set on A2780; 0.4 µM in the data set with SW1573; 2.5 µM in the data set on T47D; 0.41 µM in the data set on HBL-100.

Consider `C=CC(C)(C)C1=C(O)C(=O)c2c(O)cccc2C1=O`, for which the GI50 in the data set on WiDr came out at 23 µM; in the data set on HeLa it was 24 µM; in the data set with A2780, 21 µM; in the data set on SW1573, 3.8 µM; in the data set on T47D, 30 µM; with HBL-100, 16 µM.

For `CC(C)=CCOC1=C(CC=C(C)C)C(=O)c2cccc(O)c2C1=O`, the GI50 in the data set on WiDr was found to be 22 µM; with HeLa, 20 µM; in the data set on A2780 it was 5.9 µM; with SW1573, 5.1 µM; with T47D, 28 µM; with HBL-100, 20 µM.

Consider `COC1=C(CC=C(C)C)C(=O)c2c(O)cccc2C1=O`, for which the 50% growth inhibitory concentration (GI50) is 20 µM in the data set with WiDr; 3.5 µM in the data set on HeLa; 1.8 µM in the data set with A2780; 4.8 µM in the data set on SW1573; 22 µM in the data set on T47D; 20 µM in the data set with HBL-100.

With `O=C1C=C(O)c2cccc(O)c2C1=O`, the 50% growth inhibitory concentration (GI50) in the data set on WiDr is over 100 µM; in the data set with HeLa it was 90 µM; in the data set with A2780, 28 µM; with SW1573 it was 86 µM; in the data set with T47D it was over 100 µM; in the data set with HBL-100, over 100 µM.

Turning to `O=C1C=C(O)c2c(O)cccc2C1=O`, the 50% growth inhibitory concentration (GI50) in the data set with WiDr, in the data set with HeLa, with A2780, with SW1573, in the data set with T47D and in the data set with HBL-100 was over 100 µM in each case.

`CC1(C)C=CC2=C(O1)C(=O)c1c(O)cccc1C2=O`: the GI50 in the data set on WiDr amounted to 19 µM; in the data set on HeLa, 2.3 µM; with A2780, 2.4 µM; in the data set with SW1573 it was 4.8 µM; in the data set on T47D it was 19 µM; in the data set on HBL-100, 3.9 µM.

In the case of `CC(C)(O[N+](=O)[O-])C1CC2=C(O1)C(=O)c1ccccc1C2=O` (centres undefined), the GI50 with WiDr was determined as 4.8 µM; in the data set with HeLa it was 1.8 µM; with A2780, 2.1 µM; with SW1573, 2.5 µM; in the data set on T47D it was 20 µM; in the data set on HBL-100, 2.1 µM.

With `CN(C)C1=CC(=O)c2c(O)cccc2C1=O`, the GI50 was found to be 32 µM in the data set on WiDr; 19 µM in the data set with HeLa; 16 µM in the data set with A2780; 35 µM with SW1573; 38 µM in the data set with T47D; 30 µM with HBL-100.

As to `CN(C)C1=CC(=O)c2cccc(O)c2C1=O`, the GI50 came out at 17 µM in the data set on WiDr; 7.1 µM with HeLa; 2.4 µM with A2780; 5.3 µM with SW1573; 34 µM in the data set with T47D; 5.7 µM with HBL-100.

As to `CC1(C)CCC2=C(O1)C(=O)c1ccccc1C2=O` [ALPHA-LAPACHONE], the concentration for 50% growth inhibition (GI50) with WiDr is 26 µM; with HeLa it was 15 µM; in the data set on A2780, 4 µM; in the data set with SW1573, 3.1 µM; with T47D, 25 µM; with HBL-100, 14 µM.

Take `C=C(C)C1CC2=C(O1)C(=O)c1ccccc1C2=O` (stereo not drawn) [DEHYDROISO-ALPHA-LAPACHONE]: the 50% growth inhibitory concentration (GI50) with WiDr is 2.7 µM; with HeLa it was 2.1 µM; in the data set with A2780, 2.6 µM; with SW1573, 1.9 µM; with T47D, 21 µM; in the data set on HBL-100, 2.3 µM.

Consider `O=C1C=CC(=O)c2c(O)cccc21` [JUGLONE], for which the 50% growth inhibitory concentration (GI50) in the data set with WiDr is 81 µM; in the data set on HeLa, 89 µM; with A2780 it was 64 µM; in the data set on SW1573 it was 50 µM; with T47D, 77 µM; with HBL-100, 66 µM.

For the compound `CC(C)=CCC1=C(O)C(=O)c2ccccc2C1=O` [LAPACHOL], the Activity in the data set on Artemia salina is listed as 5 ppm. In addition, the GI50 is 36 µM with WiDr; 2.3 µM in the data set on HeLa; 1.9 µM with A2780; 34 µM in the data set on SW1573; 76 µM in the data set on T47D; 7.8 µM in the data set with HBL-100.

As to `CC1(C)CCC2=C(O1)c1ccccc1C(=O)C2=O` [LAPACHONE], the 50% growth inhibitory concentration (GI50) in the data set on WiDr came to 2 µM; in the data set on HeLa it was 0.81 µM; in the data set on A2780, 1.1 µM; in the data set with SW1573, 0.76 µM; with T47D, 2.3 µM; in the data set on HBL-100, 0.69 µM.
